According to ChEMBL document CHEMBL4190389, “Synthesis and activity of di- or trisubstituted N-(phenoxyalkyl)- or N-{2-[2-(phenoxy)ethoxy]ethyl}piperazine derivatives on the central nervous system” (Bioorg Med Chem Lett, 2018):
Blank lines part the entries; values can stand above or below the compound they belong to. Activity calls are given as the source filed them. The calls are words filed in the database; no cut-off is given here.

Assays:
Mus musculus [1] = assay: Antidepressant-like activity in Albino Swiss CD-1 mouse assessed as immobility time at 5 mg/kg, ip administered 30 mins prior to test measured for last 4 mins of 6 mins observation by forced swim test (reference value: 153.9 to 201.9 secs); type: functional
[2] = target: 5-hydroxytryptamine receptor 6 (Homo sapiens, UniProt P50406); assay: Displacement of [3H]LSD from recombinant human 5-HT6 receptor expressed in CHO cells cell membranes after 60 mins by liquid scintillation counting method
5-hydroxytryptamine receptor 6, sequence (P50406 whole entry): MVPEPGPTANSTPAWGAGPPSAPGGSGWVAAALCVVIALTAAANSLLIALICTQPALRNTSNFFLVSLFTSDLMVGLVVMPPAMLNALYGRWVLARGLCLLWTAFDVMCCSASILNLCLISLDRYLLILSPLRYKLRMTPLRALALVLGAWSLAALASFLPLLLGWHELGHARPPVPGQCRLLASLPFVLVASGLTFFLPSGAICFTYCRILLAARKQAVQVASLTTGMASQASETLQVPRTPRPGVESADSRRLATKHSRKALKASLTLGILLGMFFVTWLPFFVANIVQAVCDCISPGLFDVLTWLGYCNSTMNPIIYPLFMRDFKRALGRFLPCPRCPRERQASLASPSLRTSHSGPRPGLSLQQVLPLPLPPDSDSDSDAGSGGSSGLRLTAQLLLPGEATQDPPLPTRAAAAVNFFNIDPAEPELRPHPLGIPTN

[3] = target: T1, 5-hydroxytryptamine receptor 1A (Homo sapiens) (UniProt P08908); assay: Antagonist activity at human 5-HT1A receptor expressed in CHO-K1 cells co-expressing Galpha16 assessed as decrease in serotonin-induced calcium mobilization preincubated for 25 mins followed by serotonin challenge measured for 30 secs by aequorin-derived luminescence assay relative to control; type: functional, cell-based
T1 sequence (whole entry): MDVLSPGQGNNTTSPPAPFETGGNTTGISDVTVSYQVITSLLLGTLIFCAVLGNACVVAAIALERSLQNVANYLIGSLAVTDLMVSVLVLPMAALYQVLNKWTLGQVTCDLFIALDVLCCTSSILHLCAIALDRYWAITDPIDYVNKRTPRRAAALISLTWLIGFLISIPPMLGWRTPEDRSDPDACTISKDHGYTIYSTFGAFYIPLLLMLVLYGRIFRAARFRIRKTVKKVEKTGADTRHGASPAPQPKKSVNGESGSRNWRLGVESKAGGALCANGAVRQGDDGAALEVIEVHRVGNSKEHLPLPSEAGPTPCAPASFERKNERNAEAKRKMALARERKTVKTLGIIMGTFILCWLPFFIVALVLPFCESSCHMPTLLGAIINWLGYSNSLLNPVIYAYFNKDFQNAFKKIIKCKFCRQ

Mus musculus [4] = assay: Anxiolytic-like activity in Albino Swiss CD-1 mouse assessed as increase in number of punished crossings at 5 to 10 mg/kg, ip administered for 30 mins prior to test measured for 1 min by four-plate test; type: functional, organism-based
Method in brief: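 Four-plate test in mice, i.p., 30 min before test; vehicle 0.9% NaCl; doses 1.25–10 mg/kg; number of punished crossings counted; mean ± SEM, n = 8–10 mice per group; ANOVA F statistics.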

[5] = target: 5-hydroxytryptamine receptor 2A (Homo sapiens, UniProt P28223); assay: biochemical; type: cell-based, HEK293;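 further: radioligand displacement of [3H]ketanserin binding at human 5-HT2A receptor in membranes from HEK293 cells, 60 min incubation, read by liquid scintillation counting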
5-hydroxytryptamine receptor 2A, sequence (P28223 whole entry): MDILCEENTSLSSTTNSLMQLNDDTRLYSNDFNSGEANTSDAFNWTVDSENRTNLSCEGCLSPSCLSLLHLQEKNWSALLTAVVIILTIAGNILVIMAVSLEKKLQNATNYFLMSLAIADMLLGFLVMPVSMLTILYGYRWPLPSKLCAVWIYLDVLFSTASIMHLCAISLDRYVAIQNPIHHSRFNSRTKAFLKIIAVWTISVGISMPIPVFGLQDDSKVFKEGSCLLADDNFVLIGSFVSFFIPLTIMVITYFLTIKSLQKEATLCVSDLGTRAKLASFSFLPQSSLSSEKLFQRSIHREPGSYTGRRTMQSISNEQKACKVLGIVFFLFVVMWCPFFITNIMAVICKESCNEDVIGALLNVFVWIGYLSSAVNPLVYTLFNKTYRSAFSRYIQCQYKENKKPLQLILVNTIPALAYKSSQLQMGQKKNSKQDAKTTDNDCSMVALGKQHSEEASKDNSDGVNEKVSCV

D(2) dopamine receptor [6] = target: T2, D(2) dopamine receptor (Homo sapiens, UniProt P14416); assay: Displacement of [3H]methylspiperonee from recombinant human D2 receptor expressed in HEK293 cells cell membranes after 60 mins by liquid scintillation counting method
T2 sequence (P14416 whole entry): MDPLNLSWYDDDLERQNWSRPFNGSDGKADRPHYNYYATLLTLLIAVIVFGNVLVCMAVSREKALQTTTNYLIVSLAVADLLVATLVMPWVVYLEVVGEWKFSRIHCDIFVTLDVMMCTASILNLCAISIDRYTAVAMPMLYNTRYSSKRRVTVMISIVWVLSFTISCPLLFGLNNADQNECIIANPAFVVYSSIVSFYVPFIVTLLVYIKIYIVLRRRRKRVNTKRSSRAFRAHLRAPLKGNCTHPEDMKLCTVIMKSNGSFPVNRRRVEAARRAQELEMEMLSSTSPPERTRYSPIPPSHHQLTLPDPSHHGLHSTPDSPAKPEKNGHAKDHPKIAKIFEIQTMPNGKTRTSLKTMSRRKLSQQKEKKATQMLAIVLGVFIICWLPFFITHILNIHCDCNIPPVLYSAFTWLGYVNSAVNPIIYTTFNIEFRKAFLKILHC

D(2) dopamine receptor [7] = target: T2, D(2) dopamine receptor; assay: Agonist activity at human D2 receptor expressed in CHO-K1 cells co-expressing Galphaqi5 assessed as increase apomorphine-induced calcium mobilization measured for 30 secs by aequorin-derived luminescence assay relative to apomorphine; type: functional, cell-based
[8] = target: T3, 5-hydroxytryptamine receptor 1A (Homo sapiens, UniProt P08908); assay: Displacement of [3H]8-OH-DPAT from recombinant human 5-HT1A receptor expressed in HEK293 cell membranes after 60 mins by liquid scintillation counting method
T3 sequence (P08908 whole entry): T1 sequence (whole entry)

Mus musculus [9] = assay: Antidepressant-like activity in Albino Swiss CD-1 mouse assessed as immobility time at 20 mg/kg, ip administered 30 mins prior to test measured for last 4 mins of 6 mins observation by forced swim test (reference value: 153.9 to 201.9 secs); type: functional
[10] = target: T1, 5-hydroxytryptamine receptor 1A (Homo sapiens); assay: Agonist activity at human 5-HT1A receptor expressed in CHO-K1 cells co-expressing Galpha16 assessed as increase in calcium mobilization measured for 30 secs by aequorin-derived luminescence assay relative to serotonin; type: functional, cell-based
[11] = target: T4, 5-hydroxytryptamine receptor 7 (Homo sapiens, UniProt P34969); assay: Agonist activity at human 5-HT7 receptor expressed in CHO-K1 cells assessed as increase in serotonin-induced cAMP level after 1 hr by TR-FRET assay relative to serotonin; type: functional, cell-based
T4 sequence (P34969 whole entry): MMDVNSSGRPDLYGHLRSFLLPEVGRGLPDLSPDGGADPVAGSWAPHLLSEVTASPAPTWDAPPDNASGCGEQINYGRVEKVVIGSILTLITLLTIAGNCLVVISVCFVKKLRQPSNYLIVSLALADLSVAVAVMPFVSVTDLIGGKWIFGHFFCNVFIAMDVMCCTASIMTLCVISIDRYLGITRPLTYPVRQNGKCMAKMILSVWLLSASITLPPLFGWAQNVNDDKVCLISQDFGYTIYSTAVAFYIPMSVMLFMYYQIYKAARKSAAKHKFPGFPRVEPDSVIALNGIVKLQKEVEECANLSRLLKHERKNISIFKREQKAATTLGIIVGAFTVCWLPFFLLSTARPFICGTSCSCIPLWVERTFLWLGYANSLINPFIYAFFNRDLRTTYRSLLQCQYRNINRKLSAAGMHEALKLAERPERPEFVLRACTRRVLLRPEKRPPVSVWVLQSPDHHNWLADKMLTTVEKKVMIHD

Mus musculus [12] = assay: Toxicity in Albino Swiss CD-1 mouse assessed as effect on locomotory activity at 5 to 10 mg/kg, ip administered for 30 mins prior to test measured for 1 min; type: organism-based; conditions: in vivo
Method in brief: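 Mice dosed i.p. 30 min before test; vehicle groups received 0.9% NaCl. Spontaneous locomotion scored as number of crossings during a 1-min session. Each dose compared with its own vehicle group by Student t-test; mean ± SEM, n = 8–10 mice per group.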

Mus musculus [13] = assay: Antidepressant-like activity in Albino Swiss CD-1 mouse assessed as immobility time at 10 mg/kg, ip administered 30 mins prior to test measured for last 4 mins of 6 mins observation by forced swim test (reference value: 153.9 to 201.9 secs); type: functional
[14] = target: T4, 5-hydroxytryptamine receptor 7; assay: Antagonist activity at human 5-HT7 receptor expressed in CHO-K1 cells assessed as decrease in serotonin-induced cAMP level after 1 hr by TR-FRET assay; type: functional, cell-based
Mus musculus [15] = assay: Toxicity in Albino Swiss CD-1 mouse assessed as death at 30 mg/kg, ip; type: organism-based; conditions: in vivo
Method in brief: (§1)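 Deaths counted in mice during maximal electroshock (MES) seizure testing after i.p. dosing, 6 mice per dose (3 or 1 at some top doses); recorded as number dead/number tested alongside protection and rotarod motor impairment (10 rpm); untreated control group included.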

[16] = target: T4, 5-hydroxytryptamine receptor 7; assay: Antagonist activity at human 5-HT7 receptor expressed in CHO-K1 cells assessed as decrease in serotonin-induced cAMP level after 1 hr by TR-FRET assay relative to control; type: functional, cell-based
D(2) dopamine receptor [17] = target: T2, D(2) dopamine receptor; assay: Antagonist activity at human D2 receptor expressed in CHO-K1 cells co-expressing Galphaqi5 assessed as decrease in apomorphine-induced calcium mobilization preincubated for 30 mins followed by apomorphine challenge measured for 30 secs by aequorin-derived luminescence assay; type: functional, cell-based
[18] = target: T5, Alpha-1A adrenergic receptor (Homo sapiens, UniProt P35348); assay: Displacement of [3H]prazosin from recombinant human alpha1 adrenoceptor expressed in CHO cell membranes after 30 mins by liquid scintillation counting method
T5 sequence (P35348 whole entry): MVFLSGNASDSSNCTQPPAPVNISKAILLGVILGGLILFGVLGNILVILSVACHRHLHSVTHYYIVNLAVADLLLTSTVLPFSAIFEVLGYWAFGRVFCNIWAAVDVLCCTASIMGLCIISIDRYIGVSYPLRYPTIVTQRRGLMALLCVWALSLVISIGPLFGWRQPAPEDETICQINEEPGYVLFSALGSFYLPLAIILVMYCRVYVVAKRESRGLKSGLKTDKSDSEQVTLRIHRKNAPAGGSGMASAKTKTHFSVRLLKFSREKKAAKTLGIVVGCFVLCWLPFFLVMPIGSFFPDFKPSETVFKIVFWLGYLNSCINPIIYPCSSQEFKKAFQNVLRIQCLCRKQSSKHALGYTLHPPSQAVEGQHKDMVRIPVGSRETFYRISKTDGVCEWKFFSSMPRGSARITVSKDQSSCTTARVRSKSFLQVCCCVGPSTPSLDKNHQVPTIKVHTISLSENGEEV

[19] = target: T4, 5-hydroxytryptamine receptor 7; assay: biochemical; type: cell-based, CHO
[20] = target: T3, 5-hydroxytryptamine receptor 1A; assay: (§2) Antagonist activity at human 5-HT1A receptor expressed in CHO-K1 cells co-expressing Galpha16 assessed as decrease in serotonin calcium mobilization preincubated for 25 mins followed by serotonin challenge measured for 30 secs by aequorin-derived luminescence assay; type: functional, cell-based
[21] = target: T1, 5-hydroxytryptamine receptor 1A (Homo sapiens); assay: as §2; type: functional, cell-based
[22] = Neurotoxicity in ip dosed Albino Swiss CD-1 mouse assessed as minimum dose required to induce motor impairment treated 30 mins prior to test by rotarod test; type: toxicity, organism-based; conditions: in vivo
Mus musculus [23] = assay: Antinociceptive activity in STZ-induced Albino Swiss CD-1 mouse model of thermal-induced nociception assessed as increase in latency to respond with hind paw lick or jumping at 30 mg/kg, ip measured after 60 mins by hot plate test; type: functional, organism-based
Mus musculus [24] = assay: Antiallodynic activity in oxaliplatin-induced Albino Swiss CD-1 mouse allodynia model assessed as effect on decrease in abnormal movement at 30 mg/kg, ip measured after 60 mins by cold plate test; type: functional, organism-based
[25] = Protection index, ratio of TD50 for motor impairment in ip dosed Swiss albino CD-1 mouse to ED50 for protection against 50 Hz current-induced seizures in ip dosed Swiss albino CD-1 mouse; type: toxicity, organism-based, Swiss CD-1; conditions: in vivo, read-out: Ratio TD50/ED50
Mus musculus [26] = assay: Anticonvulsant activity in Albino Swiss CD-1 mouse assessed as protection against 50 Hz current-induced seizure at 100 mg/kg, ip; type: functional, organism-based
Mus musculus [27] = assay: Antiallodynic activity in oxaliplatin-induced Albino Swiss CD-1 mouse allodynia model assessed as effect on hind paw licking at 30 mg/kg, ip measured after 60 mins by cold plate test; type: functional, organism-based
Mus musculus [28] = assay: Antiallodynic activity in oxaliplatin-induced Albino Swiss CD-1 mouse allodynia model assessed as effect on shaking at 30 mg/kg, ip measured after 60 mins by cold plate test; type: functional, organism-based
Mus musculus [29] = assay: Toxicity in Albino Swiss CD-1 mouse assessed as death at 30 to 100 mg/kg, ip; type: organism-based; conditions: in vivo; method in brief: as §1
[30] = target: T1, 5-hydroxytryptamine receptor 1A (Homo sapiens); assay: Displacement of [3H]8-OH-DPAT from recombinant human 5-HT1A receptor expressed in HEK293 cell membranes at 10^-5 M after 60 mins by liquid scintillation counting method
D(2) dopamine receptor [31] = target: T2, D(2) dopamine receptor; assay: Displacement of [3H]methylspiperonee from recombinant human D2 receptor expressed in HEK293 cell membranes at 10^-5 M after 60 mins by liquid scintillation counting method
Mus musculus [32] = assay: Antiallodynic activity in oxaliplatin-induced Albino Swiss CD-1 mouse allodynia model assessed as effect on jumping at 30 mg/kg, ip measured after 60 mins by cold plate test; type: functional, organism-based
Mus musculus [33] = assay: Antiallodynic activity in STZ-induced Albino Swiss CD-1 mouse allodynia model assessed as increase in paw withdrawal latency time at 30 mg/kg, ip measured after 60 mins by Von Frey test; type: functional, organism-based
Mus musculus [34] = assay: Anticonvulsant activity in ip dosed Albino Swiss CD-1 mouse assessed as dose required to protect against 50 Hz current-induced seizure; type: functional; conditions: Swiss CD-1, ip
[35] = target: T6, Alpha-1A adrenergic receptor (Homo sapiens) (UniProt P35348); assay: Displacement of [3H]prazosin from recombinant human alpha1 adrenoceptor expressed in CHO cell membranes at 10^-5 M after 30 mins by liquid scintillation counting method
T6 sequence (whole entry): T5 sequence (P35348 whole entry)

Emax [3]: 0%
Emax [10]: 1%
IC50 [20]: 16.9 nM
Kb [21]: 6.6 nM
SMILES: COc1ccccc1N1CCN(C[C@@H](C(=O)NC(C)(C)C)c2ccccc2)CC1

Emax [11]: -1%
Emax [16]: -1%
SMILES: CC1CCN(CC[C@H]2CCCN2S(=O)(=O)c2cccc(O)c2)CC1

Emax (D(2) dopamine receptor [7]): 5%
SMILES: CN(C)CCCN1c2ccccc2Sc2ccc(Cl)cc21

Continued, compound first:

SMILES: COc1ccccc1N1CCN(CCCOc2ccc(C)cc2C)CC1.Cl
Time (Mus musculus [1]): 182.6 s
Ki [2]: > 5000 nM
Emax [3]: 2%
Activity (Mus musculus [4]): inactive
Ki [5]: 527 nM
Ki (D(2) dopamine receptor [6]): 97 nM
Emax (D(2) dopamine receptor [7]): 2%
Ki [8]: 2 nM
Time (Mus musculus [9]): 197.3 s
Emax [10]: 5%
Emax [11]: 0%
Activity (Mus musculus [12]): Non-Toxic
Time (Mus musculus [13]): 198.1 s
IC50 [14]: 1050 nM
Kb [14]: 448 nM
Activity (Mus musculus [15]): Non-Toxic
Emax [16]: 5%
IC50 (D(2) dopamine receptor [17]): 17.7 nM
Kb (D(2) dopamine receptor [17]): 5.29 nM
Ki [18]: 11 nM
Ki [19]: 15 nM
IC50 [20]: 7.19 nM
Kb [21]: 1.8 nM

SMILES: Cc1cc(C)c(C)c(OCCOCCN2CCN(CCO)CC2)c1.Cl.Cl
TD50 at 0.5 h [22]: 74.9 mg/kg
Time (Mus musculus [1]): 171.8 s
Activity (Mus musculus [23]): inactive
Activity (Mus musculus [24]): inactive
Ki [2]: > 5000 nM
selectivity ratio [25]: 3.07
Activity (Mus musculus [26]): Active
Activity (Mus musculus [27]): inactive
Activity (Mus musculus [28]): inactive
Activity (Mus musculus [29]): Non-Toxic
inhibition [30]: inactive
Activity (Mus musculus [4]): inactive
Ki [5]: > 5000 nM
Time (Mus musculus [9]): 176.4 s
inhibition (D(2) dopamine receptor [31]): inactive
Activity (Mus musculus [12]): Non-Toxic
Time (Mus musculus [13]): 184.9 s
Activity (Mus musculus [32]): inactive
Ki [19]: 3140 nM
Activity (Mus musculus [33]): Active
ED50 (Mus musculus [34]): 24.4 mg/kg
inhibition [35]: inactive
